# Compound activity: PubChem, several laboratories
# GSH fluor = compound fluorescence on glutathione beads, profiling panel, artefact control, biophysical, 488/530 nm, flow cytometry. fluorescence (KMESF) at 10 µM. AID 1776, 2009. GSH beads flow cytometry, compound fluorescence 488/530 nm; stronger effect = higher value. actives 0.25% (n = 190,000); in the data active = fluorescence above about 89;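 also: glutathione beads carrying GST-tagged Bcl family fusion proteins plus one bare bead set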
# ABCG2 block = ABCG2 efflux pump inhibitors, primary screen, multiplex with ABCB1, IgMXP3 cells, flow cytometry. actives 0.1% (n = 190,000). inhibition, % at 6.6 µM. Broad substrate specificity ATP-binding cassette transporter ABCG2 (Homo sapiens), Q9UNQ0. JC-1 efflux;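 active = inhibition above 80%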
#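 Measure – % inhibition of efflux relative to nicardipine and DMSO · Test system – ABCG2 IgMXP3 and barcoded ABCB1 CCRF-Adr cell mix · Control set – nicardipine as high control, DMSO as low control · Compound – one concentration, 6.6 µM final · Signal – flow cytometry of retained JC-1 fluorescence · Timing – 10 min exposure at 25 °C with rotation, no wash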
# Avidin fluor = green autofluorescence of compounds with avidin beads – biophysical, 488/530 nm, flow cytometry, artefact control, profiling panel; compound fluorescence 488/530 nm; stronger effect = higher value; fluorescence (KMESF) at 10 µM; actives 0.38% (n = 220,000); AID 1775, 2009; in the data active = fluorescence above about 47
# ABCB1 block = ABCB1 efflux pump inhibitors, primary screen, cell-based, multiplex, flow cytometry, ABCG2 counter-screen; ATP-dependent translocase ABCB1 (Homo sapiens), P08183; CCRF-Adr cells, JC-1 efflux; inhibition, % at 6.6 µM; actives 0.067% (n = 190,000); in the data active = inhibition above about 40%;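 also: higher value means more JC-1 retained so stronger ABCB1 efflux block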
# L major viab = Leishmania major promastigote growth inhibition, primary screen. Leishmania major promastigotes, resazurin fluorescence viability. inhibition, % at 10 µM. actives 9% (n = 200,000);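 also: promastigotes grown with compound for 44 hours at 28 °C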
# PKD1 inh = inhibitors of human PKD1 kinase, biochemical, fluorescence polarization. inhibition, % (no concentration beside the values). AID 797, 2007. actives 0.056% (n = 200,000). PKD1 kinase fluorescence polarization assay. Serine/threonine-protein kinase D1 (Homo sapiens), Q15139
# Target sequence (Q15139 whole entry, looked up): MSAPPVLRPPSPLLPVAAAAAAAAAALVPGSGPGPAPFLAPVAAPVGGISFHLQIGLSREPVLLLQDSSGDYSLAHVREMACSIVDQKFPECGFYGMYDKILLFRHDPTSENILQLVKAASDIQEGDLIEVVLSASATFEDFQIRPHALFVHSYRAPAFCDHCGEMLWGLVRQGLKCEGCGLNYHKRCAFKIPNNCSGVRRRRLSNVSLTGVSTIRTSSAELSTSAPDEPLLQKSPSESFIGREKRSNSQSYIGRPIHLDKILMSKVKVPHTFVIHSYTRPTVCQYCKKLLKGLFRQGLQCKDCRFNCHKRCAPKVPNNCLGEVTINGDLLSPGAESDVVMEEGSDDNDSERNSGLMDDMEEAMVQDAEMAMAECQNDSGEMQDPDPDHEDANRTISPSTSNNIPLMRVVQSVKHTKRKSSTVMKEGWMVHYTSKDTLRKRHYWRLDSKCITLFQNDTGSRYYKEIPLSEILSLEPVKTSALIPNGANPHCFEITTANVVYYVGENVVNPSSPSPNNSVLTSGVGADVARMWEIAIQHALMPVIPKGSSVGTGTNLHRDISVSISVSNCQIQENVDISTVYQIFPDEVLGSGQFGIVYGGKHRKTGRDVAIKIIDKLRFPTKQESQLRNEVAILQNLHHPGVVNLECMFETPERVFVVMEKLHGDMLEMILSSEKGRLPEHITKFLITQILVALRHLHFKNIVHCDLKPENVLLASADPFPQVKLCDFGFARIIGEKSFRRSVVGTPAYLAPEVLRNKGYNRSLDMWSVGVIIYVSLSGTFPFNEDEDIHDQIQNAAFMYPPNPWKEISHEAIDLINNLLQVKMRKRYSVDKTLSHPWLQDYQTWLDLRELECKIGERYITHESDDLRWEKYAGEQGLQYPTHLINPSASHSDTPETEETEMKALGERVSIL
# Numbers stand for hits; 0 = inactive; - = not tested or not shown. This excerpt belongs to a sample that is enriched for hits. Rule as the data show it, unless noted: active = inhibition above about 50%; inactive = the rest.
SMILES,GSH fluor,ABCG2 block,Avidin fluor,ABCB1 block,L major viab,PKD1 inh
COc1cccc(/C=C/C(=O)c2c(O)cc(C)oc2=O)c1O,0,0,0,0,97,0
N#Cc1cc([N+](=O)[O-])c(-n2nnc3ccccc32)c([N+](=O)[O-])c1,0,0,0,0,0,0
O=C(Cn1nc([N+](=O)[O-])nc1Br)NC(c1ccccc1)c1ccccc1,0,0,0,0,78.6,0
O=C(CSc1cn(CCNC(=O)c2cccs2)c2ccccc12)NC1CCCC1,0,0,0,0,0,0
CCOC(=O)c1c(C)[nH]c(C2=NNC(=NC3CC3)SC2)c1C,0,0,0,0,0,0
O=S(=O)(c1ccc(Cl)cc1)N1CCN(Cc2c[nH]c3ccccc23)CC1,0,0,0,0,52.5,0
CCC(C)OC(=O)C[N+](C)(C)CCOC1CC2CCC1(C)C2(C)C (centres undefined),0,0,0,0,96,0
O=[N+]([O-])c1ccc2nc(-c3ccccc3)cc(-c3ccccc3)c2c1,0,0,0,0,0,0
Cc1cccc(N2CCN(C(=O)c3ccc(NS(=O)(=O)c4c(C)noc4C)cc3)CC2)c1C,0,0,0,0,97,0
FC(F)Sc1ccc(NC(=S)NCc2ccccc2)cc1,0,0,0,0,0,0
Cc1ccccc1OCC(=O)N1CCCc2ccccc21,0,0,0,0,53,0
COc1cc(CNCc2ccccn2)ccc1OCc1ccc(Cl)cc1,0,0,0,0,96,0
O=C(COc1ccc(C(=O)c2ccccc2)cc1)NC1CCCCCC1,0,0,0,0,62.3,0
COc1cc(/C=C(/NC(=O)c2ccccc2)C(=O)Nc2ccc(O)cc2)c([N+](=O)[O-])cc1OC,0,0,0,0,0,0
CCCCCCOC(=O)C[N+](C)(C)CCOC1CC2CCC1(C)C2(C)C (centres undefined),0,0,0,0,100,0
COc1cc(C(=S)N2CCCCC2)ccc1OCC(=O)Nc1ccccc1Cl,0,0,0,0,66,0
Nc1ncnc2nc(SCCOc3ccc(Cl)cc3)[nH]c12,0,0,0,0,55,0
Cc1ccc(C2CC(c3ccccc3)=NN2C(=S)Nc2ccccc2)o1 (centres undefined),0,0,0,0,69,0
Cc1c(Br)c([N+](=O)[O-])nn1CC(=O)NCCc1c[nH]c2ccccc12,0,0,0,0,68.7,0
CCOC(=O)c1cc2c(=O)n3ccccc3nc2n(CC(C)C)c1=NC(=O)c1ccco1,0,0,0,0,0,0
Cc1cc(NC(=O)CCC(=O)N(c2cccnc2)C(C(=O)NC2CCCC2)c2ccccc2)no1 (centres undefined),0,0,0,0,0,0
N=C1/C(=C\c2ccc(OCc3ccccc3)cc2)C(=O)N=C2SC(N3CCCC3)=NN12,0,0,0,0,0,0
COC(=O)[C@@]1(Cc2ccc(OC)cc2)[C@H]2c3cc(C(=O)N(C)C)n(CCSCCO)c3C[C@H]2CN1C(=O)c1ccccc1,0,0,0,0,65,0
CC(C)(C)NCC(O)CON=C1c2ccccc2-c2ccccc21 (centres undefined),0,0,0,0,99,0
CCC(=O)N1CCN(c2ccc(NC(=O)c3ccc([N+](=O)[O-])o3)cc2)CC1,0,0,0,0,100,0
SMILES,GSH fluor,ABCG2 block,Avidin fluor,ABCB1 block,L major viab,PKD1 inh
COc1ccc(CNC(=O)C(c2ccc(C)o2)N(Cc2cccs2)C(=O)Cc2cccs2)cc1 (centres undefined),0,0,0,0,87,0
Cn1c(C(=O)NCc2cccnc2)cc2sccc21,0,0,0,0,0,0
CN1C(=O)C(CC(=O)NCC2CCCCC2)SC1=Nc1ccccc1 (centres undefined),0,0,0,0,0,0
CCOC(=O)C1(CCOc2ccccc2)CCN(Cc2cnc(SC)nc2)CC1,0,0,0,0,86,0
CCOc1ccc(/C=N/NC(=O)CSc2n[nH]c(=O)[nH]c2=O)cc1OC,0,0,0,0,0,0
O=C(OCCCCN1C(=O)c2ccccc2C1=O)c1ccc(S(=O)(=O)N2CCCC2)cc1,266,0,0,0,0,0
COc1ccc(N2CC(NC(=O)NCC(C)C)CC2=O)cc1 (centres undefined),0,0,0,0,0,0
Nc1ccc(C(=O)N/N=C\c2cc(N=Nc3cccc4ccccc34)ccc2O)cc1,0,0,0,0,98.8,0
CC(C)C(NS(=O)(=O)c1cccc2nsnc12)C(=O)NCCC1=CCCCC1 (centres undefined),0,0,0,0,0,0
CCSc1nnc(NC(=O)c2ccccn2)s1,0,0,0,0,97.8,0
Cc1nc(NCCc2ccccc2)c2oc3ccccc3c2n1,0,0,0,0,90.0,0
CCN(CC)C(=S)SCC(=O)Nc1ncc2c(n1)CC(C)(C)CC2=O,-,-,0,-,-,-
O=C(NCc1ccccc1Cl)C1CCC(CNc2c(N3CCOCC3)c(=O)c2=O)CC1 (centres undefined),-,-,0,-,-,-
CC(C)NC(=O)C1CCN(C(=O)c2cc3sccc3n2Cc2ccc(F)cc2)CC1,0,0,0,0,0,0
O=C(NC1CCCCC1)C(c1ccc2ncccc2c1)N(Cc1ccc2c(c1)OCO2)C(=O)c1cccs1 (centres undefined),0,0,0,0,88,0
COC(=O)C(C)Oc1cc(OC(C)C(=O)OC)c2c(C)c(Cl)c(=O)oc2c1 (centres undefined),0,0,0,0,0,0
O=C(Oc1c(Cl)cc(Cl)c2cccnc12)c1ccco1,0,0,0,0,98,0
CC(C)n1c(N2CCN(CC(=O)Nc3ccc4c(c3)OCCO4)CC2)nc2ccccc21,0,0,0,0,51,0
C/C(=N\OCC(=O)Nc1ccc2c(c1)OCCO2)c1ccc2c(c1)OCCO2,0,0,0,0,0,0
CCN(CC)CCNC(=O)c1ccc(CS(=O)(=O)c2ccc(Br)cc2)o1,0,0,0,0,78,0
CCCc1ccc(-c2cc(C(=O)Nc3ccc([N+](=O)[O-])cn3)c3ccccc3n2)cc1,0,0,0,0,75.7,0
O=C(N/N=C/c1ccc(N2CCOCC2)cc1)c1cccs1,0,0,0,0,0,0
CC1CCN(CCCOc2ccc(Br)cc2Cl)CC1,0,0,0,0,89,0
Cc1cc(-n2c(C)cc(C(=O)CN3C(=O)NC4(CCCCC4C)C3=O)c2C)no1 (centres undefined),0,0,0,0,79.2,0
CN(C)CCNC(=O)Cc1c(C(=O)O)n(C)c2ccccc12,-,-,-,-,94,0
COc1ccc(C(c2c(C)[nH]n(-c3ccccc3)c2=O)c2c(C)[nH]n(-c3ccccc3)c2=O)cc1OC,0,-,0,-,88,0
O=c1[nH]c2cc(Cl)ccc2n1-c1ccccc1,0,0,0,0,0,0
